Series [1] addresses T1, Orexin receptor type 2 (Homo sapiens) (UniProt O43614).
T1 sequence (whole entry): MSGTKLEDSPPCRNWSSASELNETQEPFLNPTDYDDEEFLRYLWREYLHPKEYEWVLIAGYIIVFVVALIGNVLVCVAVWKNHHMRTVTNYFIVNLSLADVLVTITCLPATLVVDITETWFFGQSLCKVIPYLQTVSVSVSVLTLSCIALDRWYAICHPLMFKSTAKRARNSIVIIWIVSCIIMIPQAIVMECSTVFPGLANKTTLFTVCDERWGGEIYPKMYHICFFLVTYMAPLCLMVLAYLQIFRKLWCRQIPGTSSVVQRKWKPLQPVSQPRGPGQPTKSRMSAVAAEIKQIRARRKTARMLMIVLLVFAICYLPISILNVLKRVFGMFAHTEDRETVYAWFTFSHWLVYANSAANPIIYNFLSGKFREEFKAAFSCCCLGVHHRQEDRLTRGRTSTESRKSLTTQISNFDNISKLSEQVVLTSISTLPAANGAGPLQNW
As to the kind of experiment: Agonist activity at human OX2R expressed in CHOK1 cells at 10 uM by calcium mobilization assay relative to orexin-A. Particulars: CHO-K1. (Calcium assays in cells follow changes in intracellular calcium, usually with a dye or a luminescent sensor.)

Series [2] has as its target T2, Orexin/Hypocretin receptor type 1 (Homo sapiens, UniProt O43613).
T2 sequence (O43613 whole entry): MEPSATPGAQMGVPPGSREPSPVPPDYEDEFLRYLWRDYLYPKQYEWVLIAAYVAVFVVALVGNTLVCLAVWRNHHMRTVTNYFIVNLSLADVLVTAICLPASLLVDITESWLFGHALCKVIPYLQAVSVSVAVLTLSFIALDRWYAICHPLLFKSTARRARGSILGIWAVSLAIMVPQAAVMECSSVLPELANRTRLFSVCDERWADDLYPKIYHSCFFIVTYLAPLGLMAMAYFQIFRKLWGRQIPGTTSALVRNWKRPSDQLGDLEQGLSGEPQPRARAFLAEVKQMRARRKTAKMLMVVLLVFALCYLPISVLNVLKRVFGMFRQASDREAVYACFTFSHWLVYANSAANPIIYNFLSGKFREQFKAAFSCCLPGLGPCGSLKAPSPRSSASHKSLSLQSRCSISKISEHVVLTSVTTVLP
As to the kind of experiment: Agonist activity at human OX1R expressed in CHOK1 cells by calcium mobilization assay. Format: functional, cell-based, CHO-K1.

In series [3] the target is T3, Orexin/Hypocretin receptor type 1 (Homo sapiens) (UniProt O43613).
T3 sequence (whole entry): T2 sequence (O43613 whole entry)
As to the kind of experiment: Agonist activity at human OX1R expressed in CHOK1 cells by calcium mobilization assay relative to orexin-A. Particulars: CHO-K1. The format is functional, cell-based.

The next series relates to CHO-K1. The series can be described thus: Selectivity index, ratio of EC50 for human OX1R expressed in CHOK1 cells to EC50 for human OX2R expressed in CHOK1 cells. Format: cell-based.
In series [4] the target is T4, Orexin receptor type 2 (Homo sapiens, UniProt O43614).
T4 sequence (O43614 whole entry): T1 sequence (whole entry)
As to the kind of experiment: Agonist activity at human OX2R expressed in CHOK1 cells by calcium mobilization assay.

Series [5] has as its target T1, Orexin receptor type 2 (Homo sapiens). As to the kind of experiment: Agonist activity at human OX2R expressed in CHOK1 cells at 10 uM by NFAT-response luciferase reporter gene assay relative to orexin-A. The format is cell-based. Particulars: CHO-K1. Background: A reporter such as luciferase makes a cellular process visible.
Series [6] shares this target. As to the kind of experiment: Agonist activity at human OX2R expressed in CHOK1 cells at 10 uM by calcium mobilization assay relative to orexin-A. The format is functional, cell-based. The conditions noted are these: CHO-K1.
The target in series [7] is T4, Orexin receptor type 2. The series can be described thus: Agonist activity at human OX2R expressed in CHOK1 cells by NFAT-response luciferase reporter gene assay. Format: cell-based. Particulars: cho-k1.
Series [8] deals with T1, Orexin receptor type 2 (Homo sapiens). The series can be described thus: Agonist activity at human OX2R expressed in CHOK1 cells at 1 uM by calcium mobilization assay relative to orexin-A. Format: functional, cell-based. The conditions noted are these: CHO-K1.
The subject of series [9] is Mus musculus. The series can be described thus: Induction of wakefullness in C57BL/6J mouse assessed as increase in wake time by measuring EEG/EMG signals at 260 nmol, icv dosed on every other day during light phase. The format is functional. In a few lines: (§1)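 Intracerebroventricular injection during the light phase, given at 6 h into the light phase (ZT6). Saline was the vehicle control. Sleep/wake states were scored from EEG/EMG recordings, and the read-out was cumulative time awake within 2 h after dosing. Wild-type C57BL/6J mice and OX1R/OX2R double-knockout mice were used.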

Series [10] relates to Mus musculus. The series can be described thus: Induction of wakefullness in OX1R/OX2R double knock out C57BL/6J mouse assessed as increase in wake time by measuring EEG/EMG signals at 260 nmol, icv dosed on every other day during light phase. The format is functional, organism-based. In a few lines:
as §1

The subject of series [11] is Mus musculus. As to the kind of experiment: Induction of wakefullness in C57BL/6J mouse assessed as EEG/EMG signals at 32 to 260 nmol, icv dosed on every other day during light phase. Format: functional, organism-based. Put shortly: as §1
For series [12], the target named is T1, Orexin receptor type 2 (Homo sapiens). The series can be described thus: Agonist activity at human OX2R expressed in CHOK1 cells at 5 uM by NFAT-response luciferase reporter gene assay relative to orexin-A. The format is cell-based. The conditions noted are these: CHO-K1.
Series [13] has the same target. The series can be described thus: Agonist activity at human OX2R expressed in CHOK1 cells at 5 uM by calcium mobilization assay relative to orexin-A. Format: functional, cell-based. Particulars: CHO-K1.
A short description of series [14]: Stability in pH 8.0 buffer. The format is physicochemical.
In series [15] the target is T4, Orexin receptor type 2. As to the kind of experiment: biochemical.

SMILES strings stand for the structures. The source made the active and inactive calls. The rule behind the calls is not given here. Bounds are passed on as bounds.

What is called Emax is the maximal effect, on the per cent scale that the assay sets. One may read the EC50 as the midpoint of the concentration-response curve. A word on the Ki: it is a dissociation constant, usually derived from enzyme kinetics or from competition with a known ligand.

As for `COc1ccccc1C(=O)NCCNc1cccc(NS(=O)(=O)c2cc(-c3cccnc3)ccc2OC)c1`, in series [1], the Emax amounted to 88%.

As to `COc1ccc(-c2cccc(C(=O)N(C)C)c2)cc1S(=O)(=O)Nc1cccc(NCCNC(=O)c2cccc(Cl)c2)c1`, the EC50 was found to be 5720 nM in series [2] (read-out: EC50) and 94 nM on Orexin receptor type 2 [4]. Besides, the Emax in series [3] worked out at 73%. The Ratio EC50 with CHO-K1 was found to be 60.

For the compound `COc1ccccc1C(=O)NCCNc1cccc(NS(=O)(=O)c2cc(C(C)C)c(C)cc2OC)c1`, the Efficacy in series [5] is 33%; in [6], 22%.

With `COc1ccc(-c2cccc(C(=O)N(C)C)c2)cc1C(=O)Nc1cccc(NCCNC(=O)c2cccc(C)c2)c1`, the EC50 result (at Orexin receptor type 2 [7]; in series [2] (cho-k1)) was “Not Active” throughout.

As to `COc1ccccc1C(=O)NCCNc1ccc(NS(=O)(=O)c2cc(C(C)C)c(C)cc2OC)cc1`, the Efficacy in [5] is 18%; in [6] it was 12%.

Regarding `COc1cccc(-c2ccc(OC)c(S(=O)(=O)Nc3cccc(NCCNC(=O)c4ccccc4OC)c3)c2)c1`, the Emax in [8] is 54%. Further, the EC50 on Orexin receptor type 2 [4] is 800 nM.

In series [5], `COc1ccccc1C(=O)N1CCC(CNS(=O)(=O)c2cc(C(C)C)c(C)cc2OC)CC1` gave an Efficacy of 16%. Besides, the Efficacy entry in series [6] is “inactive”.

In series [5], `COc1ccccc1C(=O)N[C@H]1CC[C@H](CNS(=O)(=O)c2cc(C(C)C)c(C)cc2OC)CC1` came in with an Efficacy of 24%. In addition, in series [6], the Efficacy result is “inactive”.

As to `COc1ccccc1C(=O)NCCNc1cc(C)ccc1NS(=O)(=O)c1cc(C(C)C)c(C)cc1OC`, the Efficacy in [5] was determined as 9%. In series [6], the Efficacy result is “inactive”.

With `COc1ccc(-c2cccc(C(=O)N(C)C)c2)cc1S(=O)(=O)Nc1cccc(NCCNC(=O)c2ccccc2Cl)c1`, the EC50 in series [2] (read-out: EC50) came out at 6130 nM. Moreover, the Emax in series [3] is 50%. For the same compound, the Ratio EC50 with CHO-K1 amounted to 198.

For the compound `COc1ccc(-c2cccc(C(=O)N(C)C)c2)cc1S(=O)(=O)Nc1cccc(NCCNC(=O)c2ccccc2N(C)C)c1.Cl`, in the series with Mus musculus [9], the Time was found to be 53 min.

Regarding `COc1ccccc1C(=O)NCCNc1cccc(NS(=O)(=O)c2cc(-c3cccc(F)c3)ccc2OC)c1`, the EC50 on Orexin receptor type 2 [4] was above 10000 nM. Further, the Emax in series [1] stood at 47%.

For `COc1ccccc1C(=O)NCCNc1cccc(NS(=O)(=O)c2cc(-c3ccccc3)ccc2OC)c1`, the EC50 on Orexin receptor type 2 [4] was above 10000 nM. In addition, in series [1], the Emax was 48%.

Take `COc1ccc(-c2cccc(C(=O)N(C)C)c2)cc1S(=O)(=O)Nc1cccc(NCCNC(=O)c2ccccc2N(C)C)c1` [listing 1 of 2 here]: the Emax in series [3] turned out to be 55%. In addition, in the series on Mus musculus [10], the outcome was inactive. Also, the Activity entry with Mus musculus [11] is “Dose-dependent effect”.

For the compound `COc1ccc(-c2cccc(C(=O)N(C)C)c2)cc1S(=O)(=O)Nc1cccc(NCCNC(=O)c2ccccc2)c1`, at Orexin receptor type 2 [4], the EC50 is above 10000 nM.

`COc1cccc(C(=O)NCCNc2cccc(NS(=O)(=O)c3cc(-c4cccc(C(=O)N(C)C)c4)ccc3OC)c2)c1`: in series [2] (read-out: EC50), the EC50 was determined as 9250 nM. The Emax in [3] stood at 49%. The Ratio EC50 with CHO-K1 turned out to be 280.

With `CNC(=O)c1cccc(-c2ccc(OC)c(S(=O)(=O)Nc3cccc(NCCNC(=O)c4ccccc4OC)c3)c2)c1`, in [8], the Emax turned out to be 98%.

With `COc1ccccc1C(=O)NCCNc1cccc(NS(=O)(=O)c2cc(-c3cccc(C(=O)N4CCC4)c3)ccc2OC)c1`, the EC50 at Orexin receptor type 2 [4] amounted to 235 nM. For the same compound, in series [1], the Emax was 85%.

Take `COc1ccc(-c2cccc(C(=O)N(C)C)c2)cc1S(=O)(=O)Nc1cccc(NCCNC(=O)c2ccccc2N(C)C)c1` [listing 2 of 2 here]: the figures for the EC50 (in series [2] (read-out: EC50); on Orexin receptor type 2 [4]) were 2750 nM and 28 nM, respectively.

For the compound `COc1ccccc1C(=O)NCCNc1cccc(NS(=O)(=O)c2cc(-c3cccc(N)c3)ccc2OC)c1`, at Orexin receptor type 2 [4], the EC50 is above 1000 nM. Moreover, the Emax in series [1] is 73%.

For the compound `Cc1ccc(S(=O)(=O)n2nc(OC(=O)c3c(-c4ccccc4Cl)noc3C)cc2N)cc1`, in series [12], the Efficacy was 36%. In series [13], the Efficacy result is “inactive”. Besides, the Stability entry in [14] was “Unstable”.

As for `COc1ccccc1C(=O)NCCNc1cccc(NS(=O)(=O)c2cc(-c3cccc(C(=O)N(C)C)c3)ccc2OC)c1`, the Emax in series [8] worked out at 74%; in series [3], 46%. For the same compound, the EC50 in [2] (read-out: EC50) was 5230 nM. In addition, the Ratio EC50 with CHO-K1 turned out to be 105.

`COC(=O)c1cccc(-c2ccc(OC)c(S(=O)(=O)Nc3cccc(NCCNC(=O)c4ccccc4OC)c3)c2)c1`: the EC50 at Orexin receptor type 2 [4] was above 10000 nM. Besides, in series [1], the Emax is 49%.

In the case of `COc1ccc(-c2cccc(C(=O)N(C)C)c2)cc1S(=O)(=O)Nc1cccc(NCCNC(=O)c2cccc(C)c2)c1`, the Emax in series [3] was found to be 100%. The compound also gave a Ki at Orexin receptor type 2 [15] of 770 nM.

(Values after ChEMBL document CHEMBL3621114, “Design and Synthesis of Non-Peptide, Selective Orexin Receptor 2 Agonists” (J Med Chem, 2015).)
